Bioassay records (PubChem)
KCNQ1 block – human KCNQ1 channel inhibition; AID 2642; B-score at 10 µM; CHO-K1 KCNQ1, FluxOR thallium flux fluorescence; active compounds read high; 310,000 tested, 1.3% active; P51787;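 active means compounds whose thallium flux B-score, printed positive for inhibition, exceeds three library SD while starting fluorescence stays within three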;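 further: channel opened by potassium depolarization with thallium stimulus after 20 min compound exposure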
KCNQ1 pot – potentiates or activates the human KCNQ1 potassium channel; P51787; B-score at 10 µM; AID 2648; 310,000 tested, 0.35% active; CHO-K1 KCNQ1, thallium flux FluxOR fluorescence; active compounds read high;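 active means fluorescence ratio B-score, a plate-corrected score, at least three library SD, with initial intensity B-score within 5 SD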
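System: CHO-K1 cells stably expressing KCNQ1 / Medium: assay buffer for compound exposure, DMSO matched across wells / Reagent: thallium- and potassium-containing depolarizing buffer / Compound: one concentration, matched DMSO / Incubation: 20 min compound pretreatment at room temperature / Measured by: kinetic FluxOR fluorescence, 10 s baseline plus 110 s post-stimulus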
KCNK3 inh – human KCNK3 channel inhibition, primary screen; O14649; CHO-KCNK3 thallium flux, FluxOR fluorescence; active compounds read low; B-score at 10 µM; 340,000 tested, 0.84% active; AID 602410;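 active means B-score under library mean minus 4 SD, starting fluorescence ratio at most library mean plus 5 SD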;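 further: more negative B-score means stronger inhibition of thallium flux through KCNK3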
KCNK9 block – inhibitors of human KCNK9 two-pore domain potassium channel. HEK293 KCNK9, FluxOR thallium flux fluorescence; active compounds read low. B-score at 10 µM. 310,000 tested, 1.2% active. AID 488922. Q9NPC2;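 active means ratio B-score over 3 SD below the library mean, with starting fluorescence within 5 SD of its mean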;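 further: negative B-score means less thallium flux so channel inhibition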
KCC2 mod – modulators of human KCC2 chloride dependent transport | AID 1456 | KCC2 cells, thallium flux FluoZin-2 fluorescence | B-score of Tl+ flux slope (higher = more flux/activation; lower = inhibition) at 10 µM | 190,000 tested, 2.2% active;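 active means thallium flux slope and its plate-corrected score both differing from the plate sample mean at a set confidence after two filtering rounds, in either direction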;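 further: slope of fluorescence scaled to starting intensity during 10 to 20 s after thallium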
Target sequence (Q9H2X9 whole entry, looked up): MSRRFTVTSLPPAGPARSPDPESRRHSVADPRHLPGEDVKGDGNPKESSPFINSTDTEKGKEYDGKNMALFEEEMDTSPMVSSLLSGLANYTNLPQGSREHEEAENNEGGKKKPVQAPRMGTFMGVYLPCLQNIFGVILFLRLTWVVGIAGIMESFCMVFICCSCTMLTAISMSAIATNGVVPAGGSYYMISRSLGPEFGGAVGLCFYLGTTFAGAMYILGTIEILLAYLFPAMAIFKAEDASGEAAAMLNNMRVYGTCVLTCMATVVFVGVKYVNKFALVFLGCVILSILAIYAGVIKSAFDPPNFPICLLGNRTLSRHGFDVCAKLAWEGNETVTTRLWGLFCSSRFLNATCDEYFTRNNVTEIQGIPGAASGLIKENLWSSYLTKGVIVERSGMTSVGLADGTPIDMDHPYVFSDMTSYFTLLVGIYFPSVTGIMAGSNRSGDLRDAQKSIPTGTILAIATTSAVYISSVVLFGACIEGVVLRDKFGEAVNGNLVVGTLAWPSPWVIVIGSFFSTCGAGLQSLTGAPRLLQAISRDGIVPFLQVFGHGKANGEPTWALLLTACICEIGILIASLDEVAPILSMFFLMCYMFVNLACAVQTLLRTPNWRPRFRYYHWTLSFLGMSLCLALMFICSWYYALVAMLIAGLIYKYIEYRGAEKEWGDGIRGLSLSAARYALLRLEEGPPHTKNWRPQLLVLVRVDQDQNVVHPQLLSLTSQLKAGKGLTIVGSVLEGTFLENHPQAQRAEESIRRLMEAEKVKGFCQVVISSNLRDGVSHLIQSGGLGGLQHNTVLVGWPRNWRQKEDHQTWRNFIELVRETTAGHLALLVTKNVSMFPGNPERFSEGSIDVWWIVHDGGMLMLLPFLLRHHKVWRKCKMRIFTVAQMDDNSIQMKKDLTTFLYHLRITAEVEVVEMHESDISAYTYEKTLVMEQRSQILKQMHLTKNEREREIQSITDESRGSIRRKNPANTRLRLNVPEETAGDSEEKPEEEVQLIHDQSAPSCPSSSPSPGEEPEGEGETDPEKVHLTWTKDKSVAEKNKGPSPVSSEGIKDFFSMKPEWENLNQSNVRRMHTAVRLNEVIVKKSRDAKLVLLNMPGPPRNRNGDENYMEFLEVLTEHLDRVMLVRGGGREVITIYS
hERG rescue – compounds protecting human hERG from proarrhythmic drug block; Q12809; 310,000 tested, 0.51% active; activation (rescue from dofetilide block), less the hit threshold, % at 10 µM; AID 1511; CHO-hERG, FluxOR thallium flux, dofetilide IC70 present;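 active means activation above the mean of controls blocked by dofetilide plus 5 SD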;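 further: thallium influx through hERG after potassium depolarization seen as dye fluorescence rise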
KCC2 secondary – KCC2 (human) modulation, secondary assay; shares compounds with KCC2 mod; HEK293-KCC2, thallium flux, FluoZin2 fluorescence; active compounds read high; normalised thallium flux (F/F0 slope) at 10 µM; 3,700 tested, 15% active;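 active means thallium flux slope above the same plate's solvent-only control mean plus 3 SD; inconclusive means the two replicate wells disagree; inactive means no significant difference from solvent-only control wells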
KCC2 bumet counter – thallium flux despite bumetanide block in KCC2 cells, secondary assay 3; shares compounds with KCC2 mod; HEK293-KCC2 + bumetanide/ouabain, thallium flux FluoZin2; active compounds read high; normalized thallium flux at 10 µM; 3,700 tested, 49% active; AID 1714;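 active means thallium entry rate above the same plate's blocked-transporter control wells by more than 3 SD; inconclusive means the two repeat wells disagree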;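 further: raw slope of fluorescence over initial fluorescence between 10 and 20 s after thallium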
KCC2 secondary2 – confirmation of human KCC2 transport modulators | shares compounds with KCC2 mod | HEK293-KCC2, thallium flux FluoZin2 fluorescence; actives lie on both sides; F/F0 rise rate, 10–20 s post-thallium | normalized thallium flux at 10 µM | 3,700 tested, 23% active | AID 1715;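 active means thallium flux slope more than 3 SD above or below the plate's solvent-only control mean, mostly below; inconclusive means the two repeat wells disagreed; inactive means no significant shift from solvent-only controls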
HEK counter1 – counter-screen for KCC2 modulators: effect in parental HEK293 cells; 3,700 tested, 46% active; AID 1716; thallium flux FluoZin2, ouabain; baseline-ratio fluorescence slope, 10–20 s after thallium; thallium flux rate (normalised fluorescence) at 10 µM; shares compounds with KCC2 mod;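 active means thallium flux rate significantly above the same plate's solvent-only control wells, beyond their mean plus 3 SD; inconclusive means the two replicate wells gave conflicting results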
KCC2 ouabain – modulates human KCC2 on retest with ouabain; shares compounds with KCC2 mod; raw Tl+ flux slope (below DMSO = inhibition, above = activation) at 10 µM; AID 1717; HEK293-KCC2, thallium flux FluoZin2 fluorescence; bidirectional: low = inhibitor, high = activator; 3,700 tested, 48% active;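 active means thallium flux slope beyond 3 SD from same-plate DMSO control mean in most replicates, usually higher, sometimes lower; inconclusive means repeat tests gave conflicting results; inactive means no significant difference from controls in most replicates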;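 further: slope of initial-normalized fluorescence between seconds 10 and 20 after thallium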
HEK293 Tl flux2 – parental HEK flux effect, counter-screen 2; shares compounds with KCC2 mod; HEK293 parental, thallium flux FluoZin-2 fluorescence slope; thallium flux slope at 10 µM; 3,700 tested, 33% active;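 active means thallium flux slope above the same plate's solvent-control mean plus 3 SD in both duplicate wells; inconclusive means duplicate wells that disagreed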;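 further: run without ouabain in cells lacking the KCC2 cotransporter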
Each line names hits and unclear results; the compound was inactive in the other large screens (follow-up assays come after a bar, where shown). Rows were chosen to be rich in hits. Some 4.1% of all compounds tested hit in one or more screens of this group.

CC(NC(=O)COC(=O)C1CCN(c2ccc(C(F)(F)F)cn2)CC1)c1ccc(Br)cc1 (stereo not drawn)	none (no result: KCC2 mod)
O=c1c2cccnc2[nH]c(=S)n1CCCN1CCN(c2ccccc2F)CC1	KCC2 mod 20 | KCC2 secondary 0.013 | KCC2 bumet counter 0.076 | KCC2 secondary2 inactive | HEK counter1 0.039 | KCC2 ouabain 0.058 | HEK293 Tl flux2 0.013
COc1ccc(CCNC(=O)COC(=O)c2cc(Cl)nc(Cl)c2)cc1	none (no result: KCNQ1 block, KCNQ1 pot, KCNK9 block, KCC2 mod, hERG rescue)
COc1ccc(CCNC(=S)NC(=O)c2cccc(Cl)c2)cc1OC	KCC2 mod 4.5 | KCC2 secondary inactive | KCC2 bumet counter 0.032 | KCC2 secondary2 inactive | HEK counter1 0.012 | KCC2 ouabain inactive | HEK293 Tl flux2 inconclusive
O=C(Cc1ccccc1F)Nc1cc(Cl)ccc1N1CCCC1	none (no result: KCC2 mod)
Cc1ccc(C(=O)NCCNc2ccc([N+](=O)[O-])cc2C(F)(F)F)cc1	none
Cc1ccc(S(=O)(=O)N2CCC[C@H]2C(=O)Nc2ccc(F)cc2C)cc1	none (no result: KCNQ1 block, KCNQ1 pot, KCNK9 block, KCC2 mod, hERG rescue)
O=C1/C(=C/c2ccc(Cl)cc2)NC(=S)N1Cc1cccnc1	KCC2 mod 5.23 | KCC2 secondary inactive | KCC2 bumet counter 0.00881 | KCC2 secondary2 inactive | HEK counter1 0.0102 | KCC2 ouabain inactive | HEK293 Tl flux2 inactive
O=C(CSc1nc2cc(C(F)(F)F)ccc2n1Cc1ccccc1)NC1CCS(=O)(=O)C1 (stereo not drawn)	KCC2 mod 5.19 | KCC2 secondary inactive | KCC2 bumet counter 0.00775 | KCC2 secondary2 inactive | HEK counter1 0.0112 | KCC2 ouabain inactive | HEK293 Tl flux2 inconclusive
COc1ccc(-c2csc(NC(=O)c3ccccc3OC)c2C(=O)O)cc1OC	none (no result: KCC2 mod)
CCCOc1ccc(N2C(=O)C3ON(c4ccccc4)C(c4ccc(O)c(OC)c4)C3C2=O)cc1 (stereo not drawn)	none | KCC2 secondary inactive | KCC2 bumet counter inactive | KCC2 secondary2 inconclusive | HEK counter1 inactive | KCC2 ouabain inactive | HEK293 Tl flux2 inactive
Cn1c(-c2cccc(Br)c2)cnc1NCc1ccccc1O	none (no result: KCC2 mod)
Cc1ccc(Cn2nnnc2CN2CCC(c3nc4ccc(Cl)cc4[nH]3)CC2)cc1	none (no result: KCC2 mod)
Cc1cccc(C)c1Nc1nnc(SCC(=O)c2ccc3c(c2)NC(=O)CO3)s1	KCC2 mod -3.8 | KCC2 secondary inactive | KCC2 bumet counter inactive | KCC2 secondary2 inactive | HEK counter1 inactive | KCC2 ouabain 0.019 | HEK293 Tl flux2 inactive
Cc1ccn(-c2ccc(NC(=O)c3cccs3)cc2)n1	none (no result: KCC2 mod)
CC1=NN(C(N)=S)C(=O)C1N=Nc1ccc(Cl)cc1 (stereo not drawn)	none (no result: KCC2 mod)
CCSc1n[nH]c2nc3c(c(=O)n12)C1(CCCCC1)Cc1ccccc1-3	none
O=C(N=Nc1ccc(NOC(=O)c2ccccc2Br)cc1)c1ccccc1O	KCC2 mod 4.2 (no result: KCNK3 inh) | KCC2 secondary inactive | KCC2 bumet counter 0.021 | KCC2 secondary2 inactive | HEK counter1 0.013 | KCC2 ouabain inconclusive | HEK293 Tl flux2 inactive
O=C(NCCOc1nc(N2CCCCC2)nc(N2CCCCC2)n1)Nc1ccccc1	none
COc1ccccc1NC(=O)Cn1c([N+](=O)[O-])cnc1C	none (no result: KCC2 mod)
O=C(O)/C(=C\c1ccc(Br)cc1)c1ccc(S(=O)(=O)N2CCCCC2)s1	KCC2 mod -6.9 | KCC2 secondary inactive | KCC2 bumet counter inactive | KCC2 secondary2 inactive | HEK counter1 inactive | KCC2 ouabain 0.012 | HEK293 Tl flux2 inactive
O=C(CN1CCN(c2ccccc2F)CC1)c1c[nH]c2ccccc12	KCC2 mod -4.3 | KCC2 secondary inactive | KCC2 bumet counter inactive | KCC2 secondary2 inactive | HEK counter1 inactive | KCC2 ouabain inactive | HEK293 Tl flux2 0.0111
CCOC(=O)c1c(CN2CCN(C)CC2)n(C)c2cc(Br)c(OC)cc12	none
Cc1cccc(NC(=S)NNC(=O)COc2ccc(Cl)cc2Cl)c1	KCC2 mod 6.5 | KCC2 secondary inactive | KCC2 bumet counter 0.16 | KCC2 secondary2 inactive | HEK counter1 0.028 | KCC2 ouabain 0.053 | HEK293 Tl flux2 0.013
Cn1c(=O)[nH]c(=O)c2c1nc(N1CCC(Cc3ccccc3)CC1)n2Cc1ccccc1	none
CC(C)c1ccc(NC(=O)c2csnn2)cc1	KCC2 mod 6.7 | KCC2 secondary inactive | KCC2 bumet counter inactive | KCC2 secondary2 inactive | HEK counter1 inactive | KCC2 ouabain inactive | HEK293 Tl flux2 inactive
O=C(NC(=S)Nc1ccc(Cl)cc1)c1ccccc1	KCC2 mod 76 | KCC2 secondary 0.016 | KCC2 bumet counter 0.052 | KCC2 secondary2 inactive | HEK counter1 inconclusive | KCC2 ouabain 0.046 | HEK293 Tl flux2 0.023
Cc1cccc(NC(=S)N=Nc2c(O)[nH]c3ccccc23)c1	KCC2 mod 17.1 | KCC2 secondary inconclusive | KCC2 bumet counter 0.0322 | KCC2 secondary2 inactive | HEK counter1 0.0146 | KCC2 ouabain 0.0457 | HEK293 Tl flux2 inconclusive
N#C/C(=N\Nc1ccccc1Cl)C(=O)c1ccccc1	KCC2 mod -4.36 | KCC2 secondary inactive | KCC2 bumet counter inactive | KCC2 secondary2 inactive | HEK counter1 inconclusive | KCC2 ouabain 0.0155 | HEK293 Tl flux2 inactive
CCC1=NN2C(=N)/C(=C\c3cccn3-c3c(C)cccc3C)C(=O)N=C2S1	KCC2 mod 9 | KCC2 secondary inconclusive | KCC2 bumet counter 0.028 | KCC2 secondary2 inactive | HEK counter1 0.032 | KCC2 ouabain 0.03 | HEK293 Tl flux2 0.015
CCOCCCN1C(=O)CN(C2CCCCC2)C(=O)C1c1ccc(OC)c(OC)c1 (stereo not drawn)	none (no result: KCC2 mod)
O=C(CCSC1=NCCCN1)c1ccc(F)cc1	none (no result: KCNQ1 block, KCNQ1 pot, KCNK9 block, KCC2 mod, hERG rescue)
Cc1cc(C)n(CC(=O)NNC(=O)c2ccc(S(C)(=O)=O)cc2)n1	none (no result: KCNQ1 block, KCNQ1 pot, KCNK9 block, KCC2 mod, hERG rescue)
CC(=O)Nc1ccc(-c2csc(Nc3cc(C)ccn3)n2)cc1	none
